Kir21 block = Kir2.1 (mouse) channel inhibition; B-score at 10 µM; HEK293-Kir2.1, FluxOR thallium flux fluorescence; stronger effect = lower value; AID 1672; P35561; hit rate 0.85% among 310,000;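 active means fluorescence ratio B-score at or below minus 3 SD of library scores, with starting-brightness B-score within 2 SD, cut at about -4.2 in these data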;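 further: channel flux triggered by added potassium and thallium sulfate stimulus; B-score of peak minus minimum fluorescence over baseline after thallium stimulus; more negative B-score means stronger Kir2.1 block with less thallium influx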
TRPC6 inhibitor = blocks the mouse TRPC6 cation channel. B-score at 10 µM. Q61143. HEK293-TRPC6, membrane potential dye, ACh-evoked depolarization; stronger effect = lower value. hit rate 1.1% among 310,000;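 active means B-score under library mean minus 3 SD, initial fluorescence not abnormally high, positive integrated signal ratio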;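 further: B-score derived from integrated fluorescence ratio over the kinetic read; more negative B-score means stronger inhibition of depolarization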
TRPC4 PAM = allosterically enhances the mouse TRPC4 cation channel; Q9QUQ5; HEK293 TRPC4beta/mu-opioid, DAMGO EC20, Fluo-4 Ca2+ flux; stronger effect = higher value; B-score at 10 µM; hit rate 0.42% among 310,000; AID 2227;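 active means B-score of calcium response area above 5 SD of library B-scores, with initial fluorescence ratio within 5 SD of library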
Target sequence (Q9QUQ5 whole entry, looked up): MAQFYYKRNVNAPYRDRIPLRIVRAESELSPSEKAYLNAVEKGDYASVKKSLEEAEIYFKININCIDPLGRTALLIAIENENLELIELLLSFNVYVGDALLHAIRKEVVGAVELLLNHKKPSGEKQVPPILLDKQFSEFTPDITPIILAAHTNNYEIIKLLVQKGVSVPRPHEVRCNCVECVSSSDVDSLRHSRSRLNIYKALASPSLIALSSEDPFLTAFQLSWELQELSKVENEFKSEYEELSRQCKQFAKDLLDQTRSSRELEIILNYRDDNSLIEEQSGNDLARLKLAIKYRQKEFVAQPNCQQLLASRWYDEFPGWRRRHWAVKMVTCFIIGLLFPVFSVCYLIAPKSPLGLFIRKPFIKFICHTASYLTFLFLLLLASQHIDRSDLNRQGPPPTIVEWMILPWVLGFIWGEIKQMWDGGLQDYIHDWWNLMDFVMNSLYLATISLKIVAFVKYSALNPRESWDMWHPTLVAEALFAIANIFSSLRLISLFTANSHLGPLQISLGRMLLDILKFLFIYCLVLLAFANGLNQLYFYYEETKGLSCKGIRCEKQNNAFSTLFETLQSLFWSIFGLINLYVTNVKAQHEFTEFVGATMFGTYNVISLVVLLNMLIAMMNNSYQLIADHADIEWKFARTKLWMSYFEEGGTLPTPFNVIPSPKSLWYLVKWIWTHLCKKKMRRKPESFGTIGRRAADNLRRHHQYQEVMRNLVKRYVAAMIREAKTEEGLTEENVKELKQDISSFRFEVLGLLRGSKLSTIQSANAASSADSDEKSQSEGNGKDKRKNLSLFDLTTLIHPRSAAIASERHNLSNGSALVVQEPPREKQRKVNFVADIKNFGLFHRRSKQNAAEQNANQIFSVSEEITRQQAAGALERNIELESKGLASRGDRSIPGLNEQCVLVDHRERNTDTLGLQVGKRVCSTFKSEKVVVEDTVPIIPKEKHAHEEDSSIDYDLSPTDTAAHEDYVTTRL
TRPC6 act = activates the mouse TRPC6 cation channel | Q61143 | HEK293-TRPC6 membrane potential dye fluorescence; stronger effect = higher value | B-score at 10 µM | hit rate 0.13% among 310,000;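 active means B-score of the integrated fluorescence ratio above library mean plus 3 SD, and starting fluorescence ratio within library mean plus 5 SD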;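 further: higher score means more depolarization so channel activation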
TRPC4 inh = blocks the mouse TRPC4 cation channel; hit rate 0.39% among 300,000; B-score at 10 µM; AID 2247; HEK293 TRPC4beta/mu-opioid, DAMGO-evoked Fluo4 calcium flux; stronger effect = lower value;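 active means B-score over 3 SD under the library average, no early fluorescence shift, positive overall ratio signal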
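Material: HEK293 cells with stable TRPC4beta plus mu-opioid receptor expression; probe or stimulus: DAMGO in two steps, submaximal then maximal; technique: Fluo4 calcium fluorescence by kinetic imaging, 5 s 1 Hz baseline; measure: integrated fluorescence ratio relative to baseline, converted to per-well B score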
TRPC4 agonist = activators of mouse TRPC4 channel. AID 2237. B-score at 10 µM. HEK293 TRPC4beta/mu-opioid, Fluo4 calcium fluorescence; stronger effect = higher value. Q9QUQ5. hit rate 0.49% among 310,000;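 active means B-score above 5 SD of library B-scores, and initial fluorescence ratio not above library mean plus 5 SD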;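 further: positive B-score marks a calcium rise read as TRPC4 activation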
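Technique: kinetic Fluo4 calcium fluorescence; Test system: TRPC4beta and mu-opioid receptor HEK293 stable cells; Measure: B-scored integrated calcium fluorescence ratio; Benchmarks: low control buffer alone, high control maximal DAMGO; Schedule: 45 min room-temperature Fluo4 loading, 110 s read.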
TRPC4 sel inh 2 = mouse TRPC4 off-target activity of TRPC6 inhibitors, second screen; inhibition, % at 10 µM; AID 2776; shares compounds with TRPC6 inhibitor; HEK293 TRPC4/MOR, membrane potential dye fluorescence; channel activated by saturating DAMGO dose; hit rate 42% among 920;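 active means compounds whose fluorescence signal differed from control wells by over 3 SD, either direction, in both duplicate plates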
TRPC4 spec = tests whether TRPC6 inhibitors also affect mouse TRPC4. HEK293 TRPC4/mu-opioid, membrane potential fluorescence. activity change, negative = inhibition, % at 10 µM. hit rate 61% among 920. shares compounds with TRPC6 inhibitor;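 active means rise or fall in signal beyond 3 SD of buffer-only wells in both replicate plates, either sign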;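 further: integrated kinetic ratio of fluorescence range over baseline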
HEK293 MPD ctr 2-1 = parental HEK293 nonspecific activity of TRPC6 inhibitors, second screen; shares compounds with TRPC6 inhibitor; hit rate 31% among 920; parental HEK293 membrane potential dye fluorescence; maximal acetylcholine challenge after compound addition; signal change vs control, % at 10 µM; AID 2779;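 active means membrane potential signal moving either way by over 3 SD of the maximum-effect control, in both duplicate plates, meaning non-specific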
HEK293 MPD ctr-1 = parental HEK293 nonspecific activity of TRPC6 inhibitors; parental HEK293 membrane potential dye fluorescence; hit rate 60% among 920; membrane potential signal change, % at 10 µM; AID 2780; shares compounds with TRPC6 inhibitor;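 active means membrane potential signal shifting up or down by more than 3 SD of buffer-only wells, on both duplicate plates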
HEK293 MPD ctr-2 = parental HEK293 nonspecific activity of TRPC6 modulators; membrane potential signal change, % at 10 µM; AID 488924; membrane potential dye fluorescence; hit rate 51% among 2,400; shares compounds with TRPC6 inhibitor;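 active means membrane potential signal moves up or down beyond 5 SD from buffer-only wells, on both duplicate plates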
HEK293 MPD ctr 2-2 = second counter-screen for TRPC6 modulators: effect in parental HEK293 cells | shares compounds with TRPC6 inhibitor | membrane potential dye fluorescence; after compound, maximal acetylcholine stimulation | inhibition, % at 10 µM | hit rate 14% among 2,400 | AID 488926;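 active means membrane potential signal drops by more than 5 SD from the mean control signal, in both duplicate plates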
TRPC4/MOR mod = selectivity of TRPC6 modulators against mouse TRPC4; shares compounds with TRPC6 inhibitor; HEK293 TRPC4/mu-opioid, membrane potential fluorescence; percent change from control (negative = decrease, positive = increase), % at 10 µM; hit rate 69% among 2,400; AID 488927;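 active means membrane potential signal moved up or down beyond 5 SD of buffer control wells, in both duplicate plates, actives on both sides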
TRPC4/MOR inh 2 = mouse TRPC4 off-target activity of TRPC6 modulators, second screen. shares compounds with TRPC6 inhibitor. HEK293 TRPC4/mu-opioid, membrane potential dye fluorescence; stimulated with maximal-effect DAMGO. inhibition, % at 10 µM. hit rate 55% among 2,400;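 active means drop in membrane potential signal beyond 5 SD of the control wells in both duplicate plates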;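 further: TRPC4 counter screen for TRPC6 hits run under conditions tuned for TRPC6 not TRPC4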
TRPC6 block conf = mouse TRPC6 inhibitor confirmation; AID 488960; inhibition, % at 10 µM; shares compounds with TRPC6 inhibitor; hit rate 43% among 3,300; HEK293-TRPC6, membrane potential dye, ACh-evoked depolarization;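 active means fluorescence ratio falls more than 5 SD below the full-stimulation control mean, in both duplicate runs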;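 further: integrated fluorescence ratio of peak minus minimum over baseline after agonist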
TRPC6 act confirm = confirmation of mouse TRPC6 activators; shares compounds with TRPC6 inhibitor; HEK293-TRPC6 membrane potential dye fluorescence, FDSS; activation, % at 10 µM; hit rate 11% among 2,800; AID 488961;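 active means ratio signal rise beyond 5 SD above unstimulated control wells' mean, seen in both duplicate runs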
Of the large screens only hits and unclear results are named; the others gave an inactive call (follow-up assays come after a bar, where shown). Hits are enriched below; roughly 2.9% of the tested compounds scored in any of these assays.

CCOC(=O)C1(CCOc2ccccc2)CCN(S(=O)(=O)N(C)C)CC1	none
Cc1cc(NC(=S)NC(=O)c2ccccc2)ccc1-c1cc2ccccc2oc1=O	none
CC(C)C(NC(=O)c1c(F)cccc1F)C(=O)NCC(c1ccccc1)N(C)C (centres undefined)	TRPC6 inhibitor -5.08 | HEK293 MPD ctr-2 inactive | HEK293 MPD ctr 2-2 inactive | TRPC4/MOR mod 55.0% | TRPC4/MOR inh 2 58.0% | TRPC6 block conf inactive
CCc1ccc(-n2c(SCC(=O)Nc3cc(C)[nH]n3)nc3[nH]ncc3c2=O)cc1	none (no result: TRPC4 inh)
CCCCC1(Cc2ccc(OC)c([N+](=O)[O-])c2)C(=O)N(c2ccccc2)N(c2ccccc2)C1=O	none
CN1CCc2c(sc3c2C(=O)NC(/C=C\c2ccccc2)N3)C1 (centres undefined)	TRPC6 inhibitor -5.7 | HEK293 MPD ctr-2 inactive | HEK293 MPD ctr 2-2 inactive | TRPC4/MOR mod -14% | TRPC4/MOR inh 2 63% | TRPC6 block conf 58% | TRPC6 act confirm inactive
CCc1noc(C)c1C(=O)OCC(=O)NC(=O)c1ccccc1OC	none
CCn1ncc(C2=NOC(C(=O)Nc3cnn(C45CC6CC(CC(C6)C4)C5)c3)C2)c1C (centres undefined)	TRPC6 act 18.7 | HEK293 MPD ctr-2 inactive | HEK293 MPD ctr 2-2 inactive | TRPC4/MOR mod inactive | TRPC4/MOR inh 2 inactive | TRPC6 act confirm 126.5%
Fc1cccc(Cl)c1C1Nc2cccc3cccc(c23)N1	none
COc1ccc(C2c3c(ncn(CCN4CCOCC4)c3=N)Oc3ccc4ccccc4c32)cc1OC (centres undefined)	TRPC6 inhibitor -5.13 | HEK293 MPD ctr-2 204.0% | HEK293 MPD ctr 2-2 inactive | TRPC4/MOR mod 34.0% | TRPC4/MOR inh 2 40.0% | TRPC6 block conf inactive
COc1cccc(C2SCC(=O)N2c2ccc(C)cc2)c1OC (centres undefined)	TRPC6 inhibitor -5.57 | HEK293 MPD ctr-2 inactive | HEK293 MPD ctr 2-2 inactive | TRPC4/MOR mod 8.0% | TRPC4/MOR inh 2 inactive | TRPC6 block conf 65.5% | TRPC6 act confirm inactive
CCN(CC)CCSc1nnc2c3ccccc3n(Cc3ccccc3)c2n1	TRPC6 inhibitor -8.2 | TRPC4 sel inh 2 21% | TRPC4 spec 12% | HEK293 MPD ctr 2-1 inactive | HEK293 MPD ctr-1 -230% | TRPC6 block conf 66% | TRPC6 act confirm inactive
COc1ccc(-n2nc(C(N)=O)nc2-c2ccccc2)cc1	TRPC6 inhibitor -5.84 | HEK293 MPD ctr-2 inactive | HEK293 MPD ctr 2-2 inactive | TRPC4/MOR mod inactive | TRPC4/MOR inh 2 inactive | TRPC6 block conf 47.5%
CCCCn1c(SCC(=O)c2ccc3c(c2)NC(=O)CO3)nc2cc(S(N)(=O)=O)ccc21	none
Cc1ccc(S(=O)(=O)N2CCC(=O)N(CCOC(=O)Nc3ccc(C)c(C)c3)CC2)cc1	TRPC6 inhibitor -6.9 | TRPC4 sel inh 2 inactive | TRPC4 spec inactive | HEK293 MPD ctr 2-1 inactive | HEK293 MPD ctr-1 inactive | TRPC6 block conf inactive
O=C(COc1cccc2cccnc12)N1CCc2ccccc2C1	TRPC6 inhibitor -6.2 | HEK293 MPD ctr-2 -126% | HEK293 MPD ctr 2-2 inactive | TRPC4/MOR mod -22% | TRPC4/MOR inh 2 inactive | TRPC6 block conf inactive | TRPC6 act confirm inactive
CCOC(=O)C1CCN(CCC(=O)Nc2ccc(C)cc2)CC1	none
COc1ccc(S(=O)(=O)NC(C)C(=O)Nc2cccc(C(C)=O)c2)cc1 (centres undefined)	none
Cc1cccc(-c2nc(=S)c3c(n2Cc2ccco2)CCCC3)c1	TRPC6 inhibitor -6.28 | HEK293 MPD ctr-2 183.5% | HEK293 MPD ctr 2-2 inactive | TRPC4/MOR mod 42.0% | TRPC4/MOR inh 2 inactive | TRPC6 block conf inactive
Cc1ccc(-n2nc3c(=O)n(C(C)C(=O)NCCc4cccs4)nc(C)c3c2C)cc1 (centres undefined)	none
O=C(Nc1ccc(Cl)cc1Cl)c1ccc2c(=O)n3c(nc2c1)CCC3	TRPC6 inhibitor -5.1, TRPC4 agonist 59 | HEK293 MPD ctr-2 276.5% | HEK293 MPD ctr 2-2 114.5% | TRPC4/MOR mod 34.0% | TRPC4/MOR inh 2 inactive | TRPC6 block conf inactive
C[n+]1cccc(/C=N/Nc2nc(Cl)c(C#N)c(Cl)c2Cl)c1	TRPC6 inhibitor -6.24 | HEK293 MPD ctr-2 inactive | HEK293 MPD ctr 2-2 79.5% | TRPC4/MOR mod -13.5% | TRPC4/MOR inh 2 inactive | TRPC6 block conf inactive | TRPC6 act confirm inactive
CC(C)[C@H]1CN=C2N(CCNC(=O)CCC3CCCCC3)[C@H](Cc3ccc(O)cc3)CN21	none
Cc1ccc(O)c([C@H](CCN(C(C)C)C(C)C)c2ccccc2)c1	TRPC6 inhibitor -6.17 | HEK293 MPD ctr-2 173.5% | HEK293 MPD ctr 2-2 96.0% | TRPC4/MOR mod 33.0% | TRPC4/MOR inh 2 41.0% | TRPC6 block conf 87.0%
COc1ccc2c(c1OC)C(=O)N1C2SC(C)(C)[C@H]1C(=O)NC1CC1 (some centres undefined)	none
COCCNc1nc2nonc2nc1N1C[C@H]2CC[C@H]1C2	none
O=C(NC1CCCCC1)C1CCCN1S(=O)(=O)c1ccc(F)cc1 (centres undefined)	TRPC6 inhibitor -8.07 | TRPC4 sel inh 2 inactive | TRPC4 spec inactive | HEK293 MPD ctr 2-1 inactive | HEK293 MPD ctr-1 inactive | TRPC6 block conf inactive | TRPC6 act confirm inactive

Compound activity (PubChem)
